CSN deneddyl inh: CSN deneddylation inhibition; AID 651999; 360,000 tested, 0.38% active; inhibition, % at 12.5 µM; Purified CSN, SCF-Nedd8-OG deneddylation, fluorescence polarization; Q92905;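 active means pattern-corrected inhibition above about 35%, with an unprinted fluorescence ratio check between 0.5 and 1.5, limit read from the data, passing the limit was not always enough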;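 further: 0% = enzyme with substrate and 100% = substrate without enzyme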
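Assay system: Purified human Csn5 enzyme expressed in HEK293T cells | Amount: Enzyme 0.24 nM | Measured by: Fluorescence polarization readout | Medium: Tris/NaCl/DTT buffer, pH 7.5 | Compound dosing: One concentration, 12.5 µM, 0.25% DMSO | Times: 90 min incubation of compound, enzyme and substrate at room temperature | Control set: no-enzyme wells high, enzyme-with-substrate wells low | Read-out: % inhibition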
Rtt109 Vps75: blocks Candida albicans Rtt109/Vps75 acetyltransferase activity; 330,000 tested, 0.16% active; Q5AAJ8; purified Rtt109/Vps75, ThioGlo CoA-SH fluorescence, 4 h; inhibition, % at 34.9 µM; AID 540336;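 active means inhibition of at least 50% in every replicate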
TPT1 inhibitor: inhibitors of Candida albicans tRNA 2'-phosphotransferase TPT1 | recombinant caTPT1, FP RNA substrate dephosphorylation | 300,000 tested, 0.81% active | inhibition, % at 5 µM;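 active means inhibition above the mean of all tested compounds plus 3 SD, set per screening campaign, cut at about 24% in these data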;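 further: plate controls were DMSO alone for no effect and ferristatin control at 100 nM for full effect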
HNF4A DNA FP: change in binding of human HNF4 alpha to DNA; activity change, % at 10 µM; AID 1224865; 360,000 tested, 0.3% active; HNF4a-FITC DNA binding, fluorescence polarization, 1 h; in the data active means activity change above about 30%, passing the limit was not always enough
Target sequence (P41235 whole entry, looked up): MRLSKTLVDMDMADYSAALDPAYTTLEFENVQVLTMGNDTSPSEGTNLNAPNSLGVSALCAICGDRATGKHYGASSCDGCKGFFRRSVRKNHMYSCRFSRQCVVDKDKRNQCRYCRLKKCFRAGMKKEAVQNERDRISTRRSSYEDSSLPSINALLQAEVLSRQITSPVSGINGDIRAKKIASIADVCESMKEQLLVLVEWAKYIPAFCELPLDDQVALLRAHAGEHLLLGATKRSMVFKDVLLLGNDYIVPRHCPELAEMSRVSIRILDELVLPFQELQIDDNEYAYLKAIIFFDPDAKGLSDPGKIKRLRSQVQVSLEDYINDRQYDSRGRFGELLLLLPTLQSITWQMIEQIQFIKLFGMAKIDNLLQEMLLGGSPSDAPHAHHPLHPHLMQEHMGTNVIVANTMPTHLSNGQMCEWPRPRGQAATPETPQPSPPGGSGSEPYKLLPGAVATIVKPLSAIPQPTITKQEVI
TPT1 inh confirm: TPT1 (C. albicans) inhibition, confirmation. 2,400 tested, 74% active. shares compounds with TPT1 inhibitor. recombinant caTPT1, fluorescence polarization, RNase T1 coupled. inhibition, % at 5 µM;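 active means inhibition above the primary screen limit, the mean inhibition of all tested compounds plus 3 SD, cut at about 25% in these data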
RNase T1 inh: counter-screen for TPT1 inhibitors: inhibitors of Aspergillus oryzae RNase T1; inhibition, % at 5 µM; AID 2153; shares compounds with TPT1 inhibitor; 2,400 tested, 83% active; RNase T1 cleavage, fluorescence polarization, 1536-well;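 active means inhibition above the solvent-only control well mean plus 3 SD, limit set per screening run, cut at about 23% in these data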;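 further: plate controls were DMSO wells with enzyme for no effect and wells without RNase T1 for full effect; inhibitors block cleavage so intact labeled substrate keeps polarization high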
Target sequence (P00651 whole entry, looked up): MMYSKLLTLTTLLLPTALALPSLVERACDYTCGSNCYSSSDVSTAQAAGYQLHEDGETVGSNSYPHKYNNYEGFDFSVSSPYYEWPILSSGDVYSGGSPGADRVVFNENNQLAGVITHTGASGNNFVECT
Starred values were filed as active, the others as inactive; u = inconclusive; x = no result shown; + = active, no number. In the library only some 1.2% were active in any assay of this set; here they are far more common.

SMILES	CSN deneddyl inh	Rtt109 Vps75	TPT1 inhibitor	HNF4A DNA FP	TPT1 inh confirm	RNase T1 inh
OCCC1CN(Cc2ccccc2OC2CCCC2)CCN1Cc1ccsc1 (centres undefined)	-7	6	-2	1	x	x
N#C/C(=C\c1ccc(-c2ccc(C(=O)O)cc2)o1)C(=O)Nc1ccc(F)cc1	16	-3	33*	-1	48*	61*
C=CCn1c(O)c(N=Nc2ccccc2)c2ccccc21	6	5	1	0	x	x
COC(=O)c1ccc(N)c(N=CC2=C(O)CC(C)(C)CC2=O)c1	26	-3	31*	22	9	13
CCCC1=[N+](CC(=O)c2ccc(C)cc2)CCn2cccc21	-6	23	62*	2	10	11
CS(=O)(=O)N(CC(=O)N1CCN(Cc2ccccc2)CC1)Cc1ccccc1	82*	3	-2	-4	x	x
Cc1cc(C)n2nc(-c3ccsc3-n3c(C)ccc3C)cc2n1	25	2	45*	32	53*	64*
CCCCc1ccc(C2C(C#N)=C(N)SC(N)=C2C#N)s1	x	x	137*	x	64*	76*
CN(C)c1ccc(/C=C2\SC(=O)N(CC(O)Cn3c4ccccc4c4ccccc43)C2=O)cc1 (centres undefined)	-6	-1	76*	6	52*	72*
C=CCNC(=O)c1cc2c(=O)c3ccccc3oc2nc1C	19	-10	48*	-1	11	16
Cc1ccc(C(=O)CSc2ncn[nH]2)cc1	2	8	1	1	x	x
Cn1nnnc1SCc1ccc(CSc2nnnn2C)cc1	-4	-4	55*	1	3	5
COc1cc(/C=N/NS(=O)(=O)c2ccc(C)c([N+](=O)[O-])c2)cc([N+](=O)[O-])c1O	-1	10	-6	-4	x	x
Cc1nn(S(=O)(=O)c2ccc(Br)cc2)c(C)c1S(=O)(=O)N1CCOCC1	0	-4	-1	-3	x	x
CCCn1c(NC(=O)CCNC(=O)c2ccccc2Cl)nc2ccccc21	1	4	x	-1	x	x
CCCCCC/C(C)=C1/SC(=S)NC1=O	23	u	51*	21	13	19
Cc1ccc(-c2cc(-c3ccco3)c3c(N)c(C(=O)NN)oc3n2)cc1	-4	4	72*	11	35*	43*
Oc1ccc(-c2nccc(-c3ccccn3)n2)cc1	4	-1	-1	0	x	x
Cc1ccc(NS(=O)(=O)c2cc([N+](=O)[O-])ccc2NNC(=S)Nc2cccc(Cl)c2)c(C)c1	18	0	36*	30	37*	46*
CCCCCN(C(=O)CCC(=O)OCC(=O)c1cccc(OC)c1)c1c(N)n(CCCC)c(=O)[nH]c1=O	-3	23	-4	2	x	x
CCOC(=O)C1=C(C)N=c2s/c(=C/c3cccc(OCC(=O)O)c3)c(=O)n2C1c1ccc(F)cc1 (centres undefined)	x	x	4	x	x	x
COc1ccc(O)c(C(=O)c2cc(C#N)c(=O)n(-c3ccc(Cl)cc3)c2)c1	36*	1	48*	29	62*	60*
COc1ccc(OC)c(S(=O)(=O)N2CCC(C(=O)NCc3ccc4c(c3)OCO4)CC2)c1	-4	-1	-2	4	x	x
CCn1nc(C(=O)NCc2nnc3ccccn23)c2ccccc2c1=O	-5	1	x	2	x	x
Cc1c(C(=O)Nc2ccccc2N2CCN(C)CC2)oc2ccc(F)cc12	-1	-5	x	5	x	x
SMILES	CSN deneddyl inh	Rtt109 Vps75	TPT1 inhibitor	HNF4A DNA FP	TPT1 inh confirm	RNase T1 inh
O=S(=O)(c1ccc(NC(=S)N/N=C/c2ccc(Oc3ccccc3)cc2)cc1)N1CCOCC1	-5	1	-2	-1	x	x
C#CCOCCOCCOCCNc1nc(N2CCN(C(=O)CCCCCCCCCCNC(=O)Cn3cc(C[C@@H](C)O)nn3)CC2)nc(N2CCN(C(=O)CCCCCCCCCCNC(=O)[C@H](CCCCN)n3cc(CCCC(=O)O)nn3)CC2)n1	5	26	4	3	x	x
O=C(/C=C/c1cn(CC(O)CN2CCOCC2)c2ccccc12)c1cccs1 (centres undefined)	x	x	63*	x	82*	88*
CCN(CC)c1ccc2c(c1)oc(=O)c1c(Cl)cc(=O)oc12	-31	6	25*	-23	37*	50*
COCCn1c(=O)[nH]c2cc(C(=O)N3CCN(c4cccc(C)c4C)CC3)ccc2c1=O	2	-12	2	0	x	x
CCCCNC(=O)Cc1ccc(C)cc1	-5	3	2	4	x	x
Cc1sccc1C1C(C#N)=C(N)SC(N)=C1C#N	x	x	100*	x	70*	84*
Cc1cccc(C)c1NC(=O)NC1(C(=O)NCC2CCCO2)CCCCC1 (centres undefined)	-1	-7	3	0	x	x
CCOc1ccc(C2C(C#N)=C(N)SC(N)=C2C#N)c(OCC)c1	129	1	150*	137	22	32*
NNC(=O)c1oc2nc(-c3cccs3)cc(-c3ccco3)c2c1N	-45	4	50*	16	47*	57*
COc1ccc(C(=O)c2c(N)sc3c2CCN(C)C3)cc1	3	0	42*	-13	40*	48*
COc1ccc(Cl)cc1NC(=S)NCCc1ccc(F)cc1	8	4	x	-3	x	x
Cc1ccc(C(=O)/C=C/c2cn(CC(O)CN3CCOCC3)c3ccccc23)cc1 (centres undefined)	14	-7	47*	25	46*	57*
Cc1cc(/C=N/Nc2ccc([N+](=O)[O-])cn2)c(C)n1-c1ccccc1	1	-15	31*	7	35*	47*
C[C@@H]1CN([C@@H](C)CO)C(=O)c2cc(C#CCN(C)C)cnc2O[C@H]1CN(C)Cc1ccc2c(c1)OCO2	-2	x	x	6	x	x
Cc1sc2nc(CSCC(=O)Nc3ccccc3C#N)[nH]c(=O)c2c1C	4	x	37*	14	47*	61*
CN(C)C(=O)CCc1ccc2c3c([nH]c2c1)[C@]1(CCc2ccccc2)[C@@H](C(=O)N2CCCCC2)C[C@H](CC(=O)NC(C)(C)C)C(=O)N1CC3	-1	4	x	2	x	x
CC1(C)CC(=O)C(C=Nc2ccc(N)cc2)=C(O)C1	-7	-2	-4	1	x	x
CCOC(=O)c1c(NC(=S)Nc2ccccc2)sc2c1CCN(CCc1ccccc1)C2	x	x	120*	x	114*	113*
O=C1C(C2=NC(c3ccccn3)C3C(=O)N(c4ccccc4)C(=O)C23)=C(O)c2ccccc21 (centres undefined)	7	-9	1	0	x	x
C[C@H](O)[C@@H]1C(=O)N2CCc3ccc(N4CCN(C)CC4)cc3[C@@H]2C[C@@H]1N(C)C(=O)c1ccco1	-9	x	x	-3	x	x
Oc1ccc(/C=N/Nc2nc(-c3cccnc3)nc3ccccc23)c(O)c1	9	-4	46*	36*	59*	69*
Cc1nc2ccccc2nc1OCC(=O)Nc1ccccc1	0	-3	96*	0	4	5
O=C(CC[C@H]1O[C@@H](n2cnc3c(NC(=O)c4ccccc4)ncnc32)[C@H](O)[C@@H]1O)N[C@@H](CO)c1ccccc1	0	x	x	3	x	x

Bioassay records deposited in PubChem BioAssay by several laboratories.
